The values below come from ChEMBL document CHEMBL4138227, “Identification of an oxime-containing C-glucosylarene as a potential inhibitor of sodium-dependent glucose co-transporter 2” (Eur J Med Chem, 2018).

Data set [1] deals with T1, Sodium/glucose cotransporter 2 (Homo sapiens, UniProt P31639).
T1 sequence (P31639 whole entry): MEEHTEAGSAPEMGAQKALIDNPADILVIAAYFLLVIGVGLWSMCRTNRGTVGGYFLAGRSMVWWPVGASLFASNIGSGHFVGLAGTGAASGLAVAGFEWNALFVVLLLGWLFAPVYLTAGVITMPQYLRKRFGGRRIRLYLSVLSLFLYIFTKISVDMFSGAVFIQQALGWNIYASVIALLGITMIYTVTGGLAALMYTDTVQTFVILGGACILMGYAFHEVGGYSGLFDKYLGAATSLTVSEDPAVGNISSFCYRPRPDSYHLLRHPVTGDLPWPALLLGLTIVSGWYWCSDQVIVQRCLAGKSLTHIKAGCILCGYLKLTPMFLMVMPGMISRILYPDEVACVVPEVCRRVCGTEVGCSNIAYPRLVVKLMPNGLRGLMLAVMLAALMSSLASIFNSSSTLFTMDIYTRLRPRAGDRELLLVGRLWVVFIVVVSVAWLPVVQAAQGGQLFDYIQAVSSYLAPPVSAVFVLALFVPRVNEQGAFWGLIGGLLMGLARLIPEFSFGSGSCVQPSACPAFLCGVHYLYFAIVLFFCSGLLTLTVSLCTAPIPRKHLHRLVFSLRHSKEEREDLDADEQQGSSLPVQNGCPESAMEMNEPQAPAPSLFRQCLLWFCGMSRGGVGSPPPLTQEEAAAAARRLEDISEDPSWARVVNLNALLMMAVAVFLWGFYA
Briefly: Inhibition of human SGLT2 expressed in CHO cells assessed as reduction in [14C]AMG uptake after 1 hr by microbeta counting method. The format is cell-based. In outline:
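CHO cells stably expressing human SGLT2 (or SGLT1); inhibition of sodium-dependent uptake of [14C]α-methyl-D-glucopyranoside measured; EC50 from at least two independent experiments, each in triplicate.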

The nature of data set [2]: Volume of distribution at steady state in Sprague-Dawley rat at 1.1 mg/kg, iv. The format is ADME, organism-based. The note with it: in vivo, read-out: Vdss.
Data set [3] is described as follows: AUC (0 to infinity) in Sprague-Dawley rat at 1.1 mg/kg, iv. The format is ADME, organism-based. Further details: dose 1.1 mg/kg, route intravenous, time infinity. The following applies: in vivo. In outline:
(§1)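 Rats got a single intravenous or oral dose, with 3 animals per route. Pharmacokinetic parameters were derived, including T1/2, clearance, Vss, Cmax, Tmax, AUC(0-inf) and oral bioavailability (F).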

Data set [4] can be described thus: Elimination half life in Sprague-Dawley rat at 1.1 mg/kg, iv. The format is ADME, organism-based. The following applies: in vivo, read-out: beta t1/2 (converted).
A short description of data set [5]: Elimination half life in Sprague-Dawley rat at 1.1 mg/kg, po. The format is ADME, organism-based. The note with it: in vivo, read-out: beta t1/2 (converted).
Data set [6] can be described thus: Cmax in Sprague-Dawley rat at 1.1 mg/kg, po. The following applies: in vivo. More on the design: dose 1.1 mg/kg, route oral. The format is ADME, organism-based.
The nature of data set [7]: Tmax in Sprague-Dawley rat at 1.1 mg/kg, po. The format is ADME, organism-based. The following applies: in vivo.
A short description of data set [8]: Clearance in Sprague-Dawley rat at 1.1 mg/kg, iv. The format is ADME, organism-based. The note with it: in vivo.
Data set [9] can be described thus: AUC (0 to infinity) in Sprague-Dawley rat at 1.1 mg/kg, po. The format is ADME, organism-based. Further details: dose 1.1 mg/kg, time infinity, route oral. The following applies: in vivo. In outline:
as §1

The nature of data set [10]: Oral bioavailability in Sprague-Dawley rat at 1.1 mg/kg. The format is ADME, organism-based. The following applies: in vivo.
Data set [11] can be described thus: Volume of distribution at steady state in Sprague-Dawley rat at 1 mg/kg, iv. The format is ADME, organism-based. The following applies: in vivo, read-out: Vdss.
Data set [12] can be described thus: AUC (0 to infinity) in Sprague-Dawley rat at 1 mg/kg, iv. The format is ADME, organism-based. Further details: dose 1 mg/kg, time infinity, route intravenous. The note with it: in vivo. In outline:
as §1

The nature of data set [13]: Clearance in Sprague-Dawley rat at 1 mg/kg, iv. The format is ADME, organism-based. The following applies: in vivo.
Data set [14] in a line: Tmax in Sprague-Dawley rat at 1 mg/kg, po. The format is ADME, organism-based. The note with it: in vivo.
The nature of data set [15]: Elimination half life in Sprague-Dawley rat at 1 mg/kg, po. The format is ADME, organism-based. The following applies: in vivo, read-out: beta t1/2 (converted).
Data set [16] is described as follows: Cmax in Sprague-Dawley rat at 1 mg/kg, po. The format is ADME, organism-based. Further details: dose 1 mg/kg, route oral. The note with it: in vivo.
The nature of data set [17]: AUC (0 to infinity) in Sprague-Dawley rat at 1 mg/kg, po. The format is ADME, organism-based. More on the design: dose 1 mg/kg, time infinity, route oral. The following applies: in vivo. In outline:
as §1

Data set [18] in a line: Oral bioavailability in Sprague-Dawley rat at 1 mg/kg. The format is ADME, organism-based. The following applies: in vivo.
Data set [19] in a line: Elimination half life in Sprague-Dawley rat at 1 mg/kg, iv. The format is ADME, organism-based. The note with it: in vivo, read-out: beta t1/2 (converted).
The subject of data set [20] is Rattus norvegicus. Briefly: In vivo inhibition of SGLT2 in Sprague-Dawley rat assessed as urinary glucose excretion per 200 gram of body weight at 50 mg/kg, po administered as single dose measured after 24 hrs. The format is functional. In outline: (§2)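 Normal SD rats given a single oral dose (0.1, 1, 10 or 50 mg/kg) or vehicle; urine collected over 24 h and glucose excretion expressed as mg per 200 g body weight; mean ± SEM, n = 4/group (vehicle n = 8).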

For data set [21], the system named is Rattus norvegicus. Briefly: In vivo inhibition of SGLT2 in Sprague-Dawley rat assessed as urinary glucose excretion per 200 gram of body weight at 1 mg/kg, po administered as single dose measured after 24 hrs. The format is functional. The gist of the method:
as §2

Data set [22] concerns Rattus norvegicus. As to the kind of experiment: Antihyperglycemic activity in streptozotocin-induced diabetic Sprague-Dawley rat model assessed as reduction in blood glucose level at 0.1 to 10 mg/kg, po administered as single dose measured after 5 hrs relative to control. The format is functional. More on the design: scale not given: the % may be the effect or the level left. The gist of the method: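 STZ-diabetic SD rats (blood glucose >450 mg/dL), single oral dose 0.1 or 10 mg/kg or vehicle; tail-vein blood sampled at 0 (predose), 0.5, 1, 2, 3, 4 and 5 h for glucose; reduction expressed versus vehicle control; mean ± SEM, n = 6/group.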

Data set [23] concerns Rattus norvegicus. As to the kind of experiment: In vivo inhibition of SGLT2 in Sprague-Dawley rat assessed as increase in urinary glucose excretion per 200 gram of body weight at 0.1 to 50 mg/kg, po administered as single dose measured after 24 hrs relative to control. The format is functional. In outline: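 Normal Sprague-Dawley rats were given a single oral dose of 0.1, 1, 10 or 50 mg/kg. Urine was collected over 24 h and glucose excretion expressed as mg glucose per 200 g body weight, relative to vehicle controls. Groups were n = 4, with vehicle n = 8. Data are mean ± SEM; p < 0.05 vs vehicle.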

The target in the next data set is hERG (KCNH2) (Homo sapiens, UniProt Q12809). Briefly: Inhibition of human ERG at 10 uM by radioligand assay relative to control. The gist of the method:
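hERG radioligand binding assay run externally by a contract laboratory; test compound at 10 µM, percent inhibition reported.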

In data set [24] the test system is Rattus norvegicus. As to the kind of experiment: In vivo inhibition of SGLT2 in Sprague-Dawley rat assessed as urinary glucose excretion per 200 gram of body weight at 0.1 mg/kg, po administered as single dose measured after 24 hrs. The format is functional. The gist of the method:
as §2

Data set [25] concerns Rattus norvegicus. Briefly: In vivo inhibition of SGLT2 in Sprague-Dawley rat assessed as urinary glucose excretion per 200 gram of body weight at 10 mg/kg, po administered as single dose measured after 24 hrs. The format is functional. The gist of the method: as §2

Chain of hERG (KCNH2) (Q12809 whole entry): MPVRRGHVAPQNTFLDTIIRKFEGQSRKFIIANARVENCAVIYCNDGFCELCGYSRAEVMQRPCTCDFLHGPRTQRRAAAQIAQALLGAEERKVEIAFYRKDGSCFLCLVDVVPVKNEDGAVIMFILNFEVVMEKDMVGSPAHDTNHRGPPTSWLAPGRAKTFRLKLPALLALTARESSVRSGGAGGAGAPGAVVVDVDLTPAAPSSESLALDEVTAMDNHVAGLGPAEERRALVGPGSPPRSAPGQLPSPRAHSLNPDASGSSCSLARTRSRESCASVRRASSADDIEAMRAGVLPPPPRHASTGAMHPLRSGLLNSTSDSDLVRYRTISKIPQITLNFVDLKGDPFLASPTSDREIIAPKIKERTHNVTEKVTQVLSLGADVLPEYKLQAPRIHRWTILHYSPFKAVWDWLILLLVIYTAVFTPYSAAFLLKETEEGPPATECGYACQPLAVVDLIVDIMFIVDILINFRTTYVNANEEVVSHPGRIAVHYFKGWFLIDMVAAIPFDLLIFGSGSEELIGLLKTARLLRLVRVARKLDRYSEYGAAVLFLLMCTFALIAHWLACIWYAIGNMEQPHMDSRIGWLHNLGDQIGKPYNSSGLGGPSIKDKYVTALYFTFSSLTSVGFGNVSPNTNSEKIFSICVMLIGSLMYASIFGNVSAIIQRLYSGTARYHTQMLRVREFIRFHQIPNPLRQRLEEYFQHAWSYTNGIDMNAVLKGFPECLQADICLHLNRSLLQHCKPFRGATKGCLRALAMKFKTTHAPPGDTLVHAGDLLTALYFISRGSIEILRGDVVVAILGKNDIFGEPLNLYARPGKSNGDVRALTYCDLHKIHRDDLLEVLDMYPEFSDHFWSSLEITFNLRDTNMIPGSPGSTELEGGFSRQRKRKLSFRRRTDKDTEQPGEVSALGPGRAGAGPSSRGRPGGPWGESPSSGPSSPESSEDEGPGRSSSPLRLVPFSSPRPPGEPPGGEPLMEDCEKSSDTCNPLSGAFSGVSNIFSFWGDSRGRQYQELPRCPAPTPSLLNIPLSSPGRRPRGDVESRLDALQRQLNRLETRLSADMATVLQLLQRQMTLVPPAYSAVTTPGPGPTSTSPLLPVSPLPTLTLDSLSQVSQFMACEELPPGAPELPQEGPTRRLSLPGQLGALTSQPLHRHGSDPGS

One may read the EC50 as the concentration giving half of the maximal effect. As to `CCOc1ccc(Cc2cc([C@@H]3O[C@H](/C=N/NC(C)=O)[C@@H](O)[C@H](O)[C@H]3O)ccc2Cl)cc1`, the concentration giving a half-maximal response (EC50) in data set [1] was 395 nM.
Turning to `CCOc1ccc(Cc2cc([C@@H]3O[C@H](/C=N/OCc4ccccc4)[C@@H](O)[C@H](O)[C@H]3O)ccc2Cl)cc1`, in data set [1], the EC50 came to 2250 nM.
As to `CCOc1ccc(Cc2cc([C@@H]3O[C@H](/C=N/NC(=O)c4ccc(Cl)cc4)[C@@H](O)[C@H](O)[C@H]3O)ccc2Cl)cc1`, in [1], the EC50 was 65 nM.
For `CCOc1ccc(Cc2cc([C@@H]3O[C@H](/C=N/OCC4CC4)[C@@H](O)[C@H](O)[C@H]3O)ccc2Cl)cc1`, the EC50 in data set [1] stood at 1950 nM.
Turning to `CCOc1ccc(Cc2cc([C@@H]3O[C@H](/C=N/Nc4nc5ccccc5s4)[C@@H](O)[C@H](O)[C@H]3O)ccc2Cl)cc1`, the EC50 in [1] worked out at 204 nM.
Usually AUC(0-inf) stands for the area under the concentration-time curve extrapolated to infinity. By Cmax is commonly meant the highest concentration seen after dosing. By Tmax is commonly meant the time from dosing to the highest level. By clearance is commonly meant the volume of plasma or blood freed of the substance per unit of time. A word on the bioavailability: it is the share of a dose that reaches the circulation, judged against a reference dose that is usually intravenous. Consider `CCOc1ccc(Cc2cc([C@@H]3O[C@H](/C=N/NCCO)[C@@H](O)[C@H](O)[C@H]3O)ccc2Cl)cc1`, for which, in data set [2], the Vd came to 0.8 L/kg. Besides, the values for the area under the curve AUC(0-inf) in [3] and in [9] were 1030 ng·h/mL and 73 ng·h/mL, respectively. In addition, in [1], the EC50 stood at 88 nM. Besides, the half-life in [4] is 0.7 h; in data set [5], 1.2 h. This compound gave a Cmax in data set [6] of 34.5 ng/mL. The Tmax in [7] came to 0.7 h. This compound also gave a clearance in [8] of 17.6 mL/min/kg. Further, the bioavailability in data set [10] is 7.1%.
For `CCOc1ccc(Cc2cc([C@@H]3O[C@H](CNOC)[C@@H](O)[C@H](O)[C@H]3O)ccc2Cl)cc1`, the EC50 in data set [1] worked out at 63 nM. The Vd in data set [11] worked out at 1.8 L/kg. The area under the curve AUC(0-inf) in data set [12] amounted to 1070 ng·h/mL; in [17] it was 352 ng·h/mL. Moreover, the clearance in data set [13] is 16.5 mL/min/kg. Moreover, the time of peak concentration (Tmax) in data set [14] amounted to 1.3 h. The values for the half-life in [15] and in data set [19] were 3 h and 1.9 h, respectively. For the same compound, in data set [16], the highest level (Cmax) was 67.2 ng/mL. In data set [18], this compound returned a bioavailability of 32.8%.
As to `CCOc1ccc(Cc2cc([C@@H]3O[C@H](/C=N/OCCO)[C@@H](O)[C@H](O)[C@H]3O)ccc2Cl)cc1`, the EC50 in [1] was determined as 194 nM.
A word on the inhibition: it is how much of the control response was suppressed. For the compound `CCOc1ccc(Cc2cc([C@@H]3O[C@H](/C=N/O)[C@@H](O)[C@H](O)[C@H]3O)ccc2Cl)cc1`, the concentration giving a half-maximal response (EC50) in data set [1] turned out to be 46 nM. Further, the Vd in data set [11] came out at 1.8 L/kg. The Activity with Rattus norvegicus [20] turned out to be 2732 mg; in the data set on Rattus norvegicus [21], 2215 mg; with Rattus norvegicus [22] it was 44%; in the data set on Rattus norvegicus [24], 275 mg; in the data set with Rattus norvegicus [25] it was 1935 mg. Moreover, the half-life in data set [5] is 9 h; in [19], 4.7 h. Also, the AUC(0-inf) in data set [12] was found to be 3270 ng·h/mL; in [9], 2270 ng·h/mL. The compound also yielded a clearance in data set [13] of 5 mL/min/kg. Further, the “fold change (FC)” value in the data set with Rattus norvegicus [23] is on record as 476 - 4730. On hERG (KCNH2), this compound returned an inhibition at 10 µM of 2%. The compound further had a maximum concentration (Cmax) in [6] of 239 ng/mL. The Tmax in data set [7] worked out at 1 h. Further, the bioavailability in [10] is 64%.
Take `CCOc1ccc(Cc2cc([C@@H]3O[C@H](/C=N/Nc4ccc([N+](=O)[O-])cc4)[C@@H](O)[C@H](O)[C@H]3O)ccc2Cl)cc1`: the concentration giving a half-maximal response (EC50) in data set [1] came out at 370 nM.
Turning to `CCC#CCO/N=C/[C@H]1O[C@@H](c2ccc(Cl)c(Cc3ccc(OCC)cc3)c2)[C@H](O)[C@@H](O)[C@@H]1O`, the EC50 in [1] is 396 nM.
Consider `CCOc1ccc(Cc2cc([C@@H]3O[C@H](/C=N/OCCC(C)(C)C)[C@@H](O)[C@H](O)[C@H]3O)ccc2Cl)cc1`, for which the EC50 in [1] turned out to be 8540 nM.
On to `CCOc1ccc(Cc2cc([C@@H]3O[C@H](/C=N/NC(=O)c4cccs4)[C@@H](O)[C@H](O)[C@H]3O)ccc2Cl)cc1`, for which the EC50 in data set [1] turned out to be 175 nM.
